Reference: ChEMBL document CHEMBL3526154, “Metabolism, pharmacokinetics, tissue distribution, and stability studies of the prodrug analog of an anti-hepatitis B virus dinucleoside phosphorothioate” (Drug Metab Dispos, 2012)

Columns and labels:
Settings in all cases: in vivo
[1] = Drug excretion in female Sprague-Dawley rat urine at 10 mg/kg, iv administered as bolus dose measured at 1 to 4 hrs post-dose by liquid scintillation counting analysis; format: ADME, organism-based; parameters: dose 10 mg/kg, route intravenous
How it was run: (§1)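 Single [³⁵S]-prodrug dose to rats, i.v. tail-vein bolus (PEG 400/saline vehicle) or oral gavage (citric acid buffer pH 2.5), 5 ml/kg. Urine and feces collected ~1, 4 and 24 h postdose. Radioactivity counted by liquid scintillation and expressed as % of administered dose. Mean and S.D. from nine rats per sex.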

[2] = Drug excretion in male Sprague-Dawley rat urine at 10 mg/kg, iv administered as bolus dose measured at 0 to 1 hr post-dose by liquid scintillation counting analysis; format: ADME, organism-based; parameters: dose 10 mg/kg, route intravenous; how it was run: as §1
Rattus norvegicus [3] = assay: Drug recovery in male Sprague-Dawley rat at 10 mg/kg, iv administered as bolus dose measured after 24 hrs by liquid scintillation counting analysis; format: ADME, organism-based; parameters: dose 10 mg/kg, route intravenous
How it was run: (§2)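 Rats got a single i.v. bolus or oral gavage dose of [³⁵S]-prodrug at 5 ml/kg over a 24 h study. Radioactivity in blood, tissues, carcass, urine and feces measured by liquid scintillation counting. Total recovery given as % of administered dose at 24 h.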

[4] = Drug excretion in female Sprague-Dawley rat urine at 10 mg/kg, iv administered as bolus dose measured at 0 to 24 hrs post-dose by liquid scintillation counting analysis; format: ADME, organism-based; parameters: dose 10 mg/kg, route intravenous; how it was run: as §1
[5] = Drug excretion in male Sprague-Dawley rat urine at 10 mg/kg, po administered as single dose measured at 1 to 4 hrs post-dose by liquid scintillation counting analysis; format: ADME, organism-based; parameters: dose 10 mg/kg, route oral; how it was run: as §1
[6] = Drug excretion in female Sprague-Dawley rat urine at 10 mg/kg, iv administered as bolus dose measured at 4 to 24 hrs post-dose by liquid scintillation counting analysis; format: ADME, organism-based; parameters: dose 10 mg/kg, route intravenous; how it was run: as §1
[7] = Drug excretion in male Sprague-Dawley rat feces at 10 mg/kg, iv administered as bolus dose measured at 0 to 24 hrs post-dose by liquid scintillation counting analysis; format: ADME, organism-based; parameters: dose 10 mg/kg, route intravenous; how it was run: as §1
[8] = Drug excretion in female Sprague-Dawley rat urine at 10 mg/kg, po administered as single dose measured at 4 to 24 hrs post-dose by liquid scintillation counting analysis; format: ADME, organism-based; parameters: dose 10 mg/kg, route oral; how it was run: as §1
Spleen = assay: Drug uptake in Sprague-Dawley rat spleen at 10 mg/kg, iv administered as bolus dose measured at 1 to 24 hrs post-dose by liquid scintillation counting analysis; format: ADME, organism-based; parameters: dose 10 mg/kg, route intravenous
How it was run: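 [35S]-labelled prodrug given once to rats, iv bolus via tail vein (25% PEG 400/75% saline) or oral gavage (0.05 M citric acid buffer, pH 2.5), 5 ml/kg. Rats euthanised at 1, 4 or 24 h. Liver, lung, kidney, heart, brain, spleen, tail and retro-orbital plasma were collected. Samples were homogenised and solubilised, and radioactivity was counted by liquid scintillation. Values are µg-equivalent/ml or g and % of dose.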

[9] = Drug excretion in female Sprague-Dawley rat urine at 10 mg/kg, po administered as single dose measured at 0 to 24 hrs post-dose by liquid scintillation counting analysis; format: ADME, organism-based; parameters: dose 10 mg/kg, route oral; how it was run: as §1
Rattus norvegicus [10] = assay: Terminal half life in female Sprague-Dawley rat at 10 mg/kg, iv administered as bolus dose by liquid scintillation counting analysis; format: ADME, organism-based; parameters: dose 10 mg/kg, route intravenous
How it was run: (§3)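 Radioactivity in plasma from rats given a single [35S]-labelled dose, iv (tail vein, 25% PEG 400/75% saline) or oral gavage (0.05 M citric acid, pH 2.5), sampled at 1, 4 and 24 h, measured by liquid scintillation as µg-Eq/ml. Elimination t1/2 and Tmax were derived by noncompartmental analysis with sparse sampling, from nine male and nine female rats.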

[11] = Drug excretion in female Sprague-Dawley rat feces at 10 mg/kg, iv administered as bolus dose measured at 0 to 24 hrs post-dose by liquid scintillation counting analysis; format: ADME, organism-based; parameters: dose 10 mg/kg, route intravenous; how it was run: as §1
Heart = assay: Drug uptake in Sprague-Dawley rat heart at 10 mg/kg, iv administered as bolus dose measured at 1 to 24 hrs post-dose by liquid scintillation counting analysis; format: ADME, organism-based; parameters: dose 10 mg/kg, route intravenous
How it was run: (§4)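 Single i.v. tail-vein bolus or oral gavage of [³⁵S]-prodrug to rats, 5 ml/kg. Euthanised by i.p. pentobarbital overdose at 1, 4 or 24 h. Retro-orbital blood collected; liver, lung, kidney, heart, brain and spleen frozen. Tissues homogenised, solubilised and counted by liquid scintillation. Radioactivity given as µg-Eq/g and % of dose.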

Rattus norvegicus [12] = assay: Cmax in male Sprague-Dawley rat at 10 mg/kg, iv administered as bolus dose by liquid scintillation counting analysis; format: ADME, organism-based; parameters: dose 10 mg/kg, route intravenous
How it was run: (§5)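 Single dose of [³⁵S]-labelled prodrug to rats, i.v. tail-vein bolus in 25% PEG 400/75% saline or oral gavage in 0.05 M citric acid buffer pH 2.5, 5 ml/kg. Retro-orbital blood into EDTA at 1, 4 or 24 h; plasma by centrifugation. Radioactivity by liquid scintillation counting as µg-Eq/ml. Noncompartmental sparse-sampling analysis gives Cmax and AUC; nine rats per sex.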

[13] = Drug excretion in female Sprague-Dawley rat feces at 10 mg/kg, po administered as single dose measured at 0 to 24 hrs post-dose by liquid scintillation counting analysis; format: ADME, organism-based; parameters: dose 10 mg/kg, route oral; how it was run: as §1
[14] = Drug excretion in male Sprague-Dawley rat urine at 10 mg/kg, iv administered as bolus dose measured at 4 to 24 hrs post-dose by liquid scintillation counting analysis; format: ADME, organism-based; parameters: dose 10 mg/kg, route intravenous; how it was run: as §1
Rattus norvegicus [15] = assay: Cmax in female Sprague-Dawley rat at 10 mg/kg, iv administered as bolus dose by liquid scintillation counting analysis; format: ADME, organism-based; parameters: dose 10 mg/kg, route intravenous; how it was run: as §5
Rattus norvegicus [16] = assay: Tmax in female Sprague-Dawley rat at 10 mg/kg, po administered as single dose by liquid scintillation counting analysis; format: ADME, organism-based; parameters: dose 10 mg/kg, route oral; how it was run: as §3
[17] = Drug excretion in female Sprague-Dawley rat feces at 10 mg/kg, iv administered as bolus dose measured at 4 to 24 hrs post-dose by liquid scintillation counting analysis; format: ADME, organism-based; parameters: dose 10 mg/kg, route intravenous; how it was run: as §1
Rattus norvegicus [18] = assay: Terminal half life in male Sprague-Dawley rat at 10 mg/kg, iv administered as bolus dose by liquid scintillation counting analysis; format: ADME, organism-based; parameters: dose 10 mg/kg, route intravenous; how it was run: as §3
Brain = assay: Drug uptake in Sprague-Dawley rat brain at 10 mg/kg, po administered as single dose measured at 1 to 24 hrs post-dose by liquid scintillation counting analysis; format: ADME, organism-based; parameters: dose 10 mg/kg, route oral; how it was run: as §4
[19] = Drug excretion in male Sprague-Dawley rat feces at 10 mg/kg, po administered as single dose measured at 4 to 24 hrs post-dose by liquid scintillation counting analysis; format: ADME, organism-based; parameters: dose 10 mg/kg, route oral; how it was run: as §1
Rattus norvegicus [20] = assay: Drug recovery in female Sprague-Dawley rat at 10 mg/kg, iv administered as bolus dose measured after 24 hrs by liquid scintillation counting analysis; format: ADME, organism-based; parameters: dose 10 mg/kg, route intravenous; how it was run: as §2
[21] = Drug excretion in female Sprague-Dawley rat urine at 10 mg/kg, po administered as single dose measured at 0 to 1 hr post-dose by liquid scintillation counting analysis; format: ADME, organism-based; parameters: dose 10 mg/kg, route oral; how it was run: as §1
Rattus norvegicus [22] = assay: Drug recovery in male Sprague-Dawley rat at 10 mg/kg, po administered as single dose measured after 24 hrs by liquid scintillation counting analysis; format: ADME, organism-based; parameters: dose 10 mg/kg, route oral; how it was run: as §2
[23] = Drug excretion in male Sprague-Dawley rat urine at 10 mg/kg, iv administered as bolus dose measured at 0 to 24 hrs post-dose by liquid scintillation counting analysis; format: ADME, organism-based; parameters: dose 10 mg/kg, route intravenous; how it was run: as §1
[24] = Drug excretion in male Sprague-Dawley rat feces at 10 mg/kg, iv administered as bolus dose measured at 1 to 4 hrs post-dose by liquid scintillation counting analysis; format: ADME, organism-based; parameters: dose 10 mg/kg, route intravenous; how it was run: as §1
[25] = Drug excretion in male Sprague-Dawley rat feces at 10 mg/kg, po administered as single dose measured at 1 to 4 hrs post-dose by liquid scintillation counting analysis; format: ADME, organism-based; parameters: dose 10 mg/kg, route oral; how it was run: as §1
Rattus norvegicus [26] = assay: AUC in male Sprague-Dawley rat at 10 mg/kg, iv administered as bolus dose by liquid scintillation counting analysis; format: ADME, organism-based, Plasma; parameters: dose 10 mg/kg, route intravenous; how it was run: as §5

`CO[C@@H]1[C@H](OP(=O)(OC[C@H]2O[C@@H](n3cnc4c(N)ncnc43)C[C@@H]2O)[35S]COC(=O)OC(C)C)[C@@H](CO)O[C@H]1n1ccc(=O)[nH]c1=O` (some centres undefined) gave a Drug excretion [1] of 6.34%, a Drug excretion [2] of 22.83% and a Drug recovery (Rattus norvegicus [3]) of 83.7%. It also gave a Drug excretion [4] of 58.94%, a Drug excretion [5] of 0.86% and a Drug excretion [6] of 36.79%. The Drug excretion [7] was 16.9%, the Drug excretion [8] was 34.78% and the Drug uptake (Spleen) was “<= 0.5%”. For the same compound, the Drug excretion [9] was 36.88%, the “beta t1/2” value (Rattus norvegicus [10]) was 9 h and the Drug excretion [11] was 9.44%. The Drug uptake (Heart) was “<= 0.5%”, the Cmax (Rattus norvegicus [12]) was 6.51 ugequiv/ml and the Drug excretion [13] was 2.72%. For the same compound, the Drug excretion [14] was 29.6%, the Cmax (Rattus norvegicus [15]) was 4.49 ugequiv/ml and the Tmax (Rattus norvegicus [16]) was 4 h. The Drug excretion [17] was 9.44%, the “beta t1/2” value (Rattus norvegicus [18]) was 7.8 h and the Drug uptake (Brain) was “<= 0.5%”. For the same compound, the Drug excretion [19] was 35.71%, the Drug recovery (Rattus norvegicus [20]) was 84.9% and the Drug excretion [21] was 0.16%. For the same compound, the Drug recovery (Rattus norvegicus [22]) was 83%, the Drug excretion [23] was 56.15% and the Drug excretion [24] was 0.01%. It also gave a Drug excretion [25] of 0.01% and an AUC (Rattus norvegicus [26]) of 53.58 ugequiv.h/ml.
